From ChEMBL document CHEMBL5331127, “Discovery of ARD-2051 as a Potent and Orally Efficacious Proteolysis Targeting Chimera (PROTAC) Degrader of Androgen Receptor for the Treatment of Advanced Prostate Cancer” (J Med Chem, 2023) come the findings set out here.

The nature of data set [1]: Drug concentration in ICR mouse plasma at 10 mg/kg, po measured after 3 hrs. Type of data set: ADME, organism-based. In outline:
(§1)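 Mice given a single 10 mg/kg dose by oral gavage, 3 mice per time point. Plasma drug levels measured at 1, 3, 6 and 24 h; mean ± SD reported.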

Data set [2] is described as follows: Drug concentration in ICR mouse plasma at 10 mg/kg, po measured after 24 hrs. Type of data set: ADME, organism-based. The gist of the method:
as §1

For data set [3], the system named is LNCaP. In words: Induction of androgen receptor degradation in human LNCaP cells at 100 nM pretreated with thalidomide for 2 hrs followed by compound addition and 3 hrs by Western blot analysis. Type of data set: functional, cell-based. Conditions: time 5.0 hrs. The gist of the method: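 LNCaP or VCaP cells pretreated 2 h with DMSO, ARi-12 (10 μM), thalidomide (10 μM), MG-132 (3 μM) or MLN4924 (0.5 μM), then given degrader at 100 nM for 3 h. AR measured by Western blot with GAPDH as loading control.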
A general note: In western blotting, separated proteins are transferred to a membrane and probed.

Data set [4] concerns VCaP. In words: Downregulation of KLK3 gene expression in human VCaP cells incubated for 24 hrs by qRT-PCR analysis. Type of data set: functional, cell-based. Conditions: dose 0.03-30 nM. The gist of the method: (§2)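 LNCaP cells (RPMI 1640) or VCaP cells (DMEM Glutamax), both with 10% FBS, treated for 24 h. KLK3 mRNA measured by qRT-PCR and calculated by the comparative CT method against GAPDH and vehicle.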
For orientation: Real-time PCR tracks product formation cycle by cycle.

Data set [5] is described as follows: Downregulation of KLK3 gene expression in human VCaP cells at 30 nM incubated for 24 hrs by qRT-PCR analysis. Type of data set: functional. The gist of the method: as §2
The nature of data set [6]: Metabolic stability in rat liver microsomes assessed as half life at 1 uM measured upto 45 mins in presence of NADPH by LC-MS/MS analysis. The class given is ADME, Microsome. Conditions: 0.75 h. The gist of the method:
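Pooled liver microsomes from each species: 1 μM compound with 0.5 mg/mL microsomes and 1.7 mM NADPH in 0.1 M K-phosphate, pH 7.4, 5 mM MgCl2, 37 °C. Sampled at 0, 5, 10, 15, 30 and 45 min with cold ACN quench. No-NADPH incubation as negative control; ketanserin as positive control. LC-MS/MS; half-life from ln(remaining) versus time.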

The nature of data set [7]: Metabolic stability in monkey plasma assessed as half life at 1 uM measured upto 120 mins by LC-MS/MS analysis. Type of data set: ADME, cell-free, Macaca mulatta. Conditions: rhesus monkey, 2 h. In outline: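 Compound at 1 μM final in pre-warmed plasma of each species, 37 °C for up to 2 h. ACN/IS quench at 0, 5, 15, 30, 60 and 120 min; LC/MS. Procaine as reference (benfluorex for rat). t1/2 = 0.693/slope of ln(fraction remaining) versus time.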

Data set [8] deals with T1, Cytochrome P450 2B6 (Homo sapiens, UniProt P20813).
T1 sequence (P20813 whole entry): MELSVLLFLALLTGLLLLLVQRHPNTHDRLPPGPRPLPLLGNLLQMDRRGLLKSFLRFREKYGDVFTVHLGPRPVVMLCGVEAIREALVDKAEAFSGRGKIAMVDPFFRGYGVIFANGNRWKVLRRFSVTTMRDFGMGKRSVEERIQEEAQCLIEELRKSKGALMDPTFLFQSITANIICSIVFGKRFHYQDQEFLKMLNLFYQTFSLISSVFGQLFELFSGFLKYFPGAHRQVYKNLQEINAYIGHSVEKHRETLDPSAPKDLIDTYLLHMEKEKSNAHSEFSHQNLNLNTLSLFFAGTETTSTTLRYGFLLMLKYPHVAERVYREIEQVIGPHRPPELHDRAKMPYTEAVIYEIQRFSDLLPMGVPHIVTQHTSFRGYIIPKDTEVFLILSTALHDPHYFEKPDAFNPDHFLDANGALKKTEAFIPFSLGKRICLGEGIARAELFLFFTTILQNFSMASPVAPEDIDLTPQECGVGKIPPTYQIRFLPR
In words: Inhibition of CYP2B6 in human liver microsomes preincubated for 5 mins followed by NADPH addition and measured after 10 mins by LC/MS analysis. Type of data set: ADME, Microsome. In general terms: Liver microsomes are vesicles of endoplasmic reticulum, rich in cytochrome P450 enzymes.

The target in data set [9] is Cytochrome P450 2C9 (Homo sapiens, UniProt P11712). In words: Inhibition of CYP2C9 in human liver microsomes preincubated for 5 mins followed by NADPH addition and measured after 10 mins by LC/MS analysis. The class given is ADME, Microsome.
Cytochrome P450 2C9, sequence (P11712 whole entry): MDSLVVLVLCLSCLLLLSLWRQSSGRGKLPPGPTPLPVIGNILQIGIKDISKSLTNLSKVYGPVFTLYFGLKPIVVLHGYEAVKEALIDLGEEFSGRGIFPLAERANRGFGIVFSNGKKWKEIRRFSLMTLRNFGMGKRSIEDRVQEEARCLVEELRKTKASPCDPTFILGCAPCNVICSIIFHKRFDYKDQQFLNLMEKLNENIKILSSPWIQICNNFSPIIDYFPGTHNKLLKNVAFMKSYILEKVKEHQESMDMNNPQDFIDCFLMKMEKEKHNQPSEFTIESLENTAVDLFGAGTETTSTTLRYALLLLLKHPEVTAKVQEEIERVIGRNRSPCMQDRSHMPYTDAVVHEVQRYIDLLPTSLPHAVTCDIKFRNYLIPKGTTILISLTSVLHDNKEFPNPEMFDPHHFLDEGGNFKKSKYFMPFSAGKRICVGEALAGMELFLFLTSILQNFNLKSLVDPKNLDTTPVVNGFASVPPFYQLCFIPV
Data set [10] has as its target Cytochrome P450 2C19 (Homo sapiens, UniProt P33261). In words: Inhibition of CYP2C19 in human liver microsomes preincubated for 5 mins followed by NADPH addition and measured after 10 mins by LC/MS analysis. The class given is ADME, Microsome.
Data set [11] can be described thus: Clearance in Sprague-Dawley rat at 1 mg/kg, iv measured upto 24 hrs by LC-MS/MS analysis. Type of data set: ADME, organism-based. The note with it: in vivo. In outline:
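Male Sprague Dawley rats received a single intravenous dose of 1 mg/kg, formulated in 10% PEG400 + 90% PBS adjusted to pH 8.0 with 0.5 N NaOH.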

Data set [12] relates to Mus musculus. In words: In vivo induction of androgen receptor degradation in human VCaP cells xenografted in CB17 SCID mouse assessed as reduction in FKBP5 mRNA level at 12.5 mg/kg, po measured after 6 to 24 hrs by qRT-PCR analysis. Type of data set: functional, organism-based. The note with it: time 6-24 hrs.
Data set [13] in a line: Toxicity in CB17 SCID mouse assessed as weight loss at 3.75 to 30 mg/kg, po. The class given is organism-based. The note with it: in vivo, dose 3.75-30 mg/kg. In outline:
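SCID mice bearing VCaP xenografts dosed by oral gavage once daily for 21 days. Body weight and signs of toxicity monitored throughout.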

Data set [14] has as its target Androgen receptor (Homo sapiens) (UniProt P10275). In words: In vivo induction of androgen receptor degradation in human VCaP cells xenografted in CB17 SCID mouse assessed as reduction in AR protein level at 12.5 mg/kg, po measured after 24 hrs by Western blotting analysis. Further details: scale not given: the % may be the effect or the level left.

Active and inactive are the calls of the source. No cut-off for these calls is given here.

Cytochrome P450 2C19, sequence (P33261 whole entry): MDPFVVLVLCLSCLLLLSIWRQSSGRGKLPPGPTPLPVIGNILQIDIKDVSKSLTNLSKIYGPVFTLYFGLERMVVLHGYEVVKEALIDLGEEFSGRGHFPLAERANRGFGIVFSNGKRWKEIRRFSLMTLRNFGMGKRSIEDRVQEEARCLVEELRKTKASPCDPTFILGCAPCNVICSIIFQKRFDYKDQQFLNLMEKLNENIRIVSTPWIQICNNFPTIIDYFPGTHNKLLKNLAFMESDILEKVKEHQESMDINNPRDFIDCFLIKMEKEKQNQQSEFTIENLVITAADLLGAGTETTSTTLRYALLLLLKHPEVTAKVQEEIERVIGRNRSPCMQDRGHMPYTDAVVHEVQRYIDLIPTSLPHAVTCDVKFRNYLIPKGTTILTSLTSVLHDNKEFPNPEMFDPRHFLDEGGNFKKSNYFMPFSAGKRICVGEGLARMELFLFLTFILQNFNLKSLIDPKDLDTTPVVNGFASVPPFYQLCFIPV

One may read the IC50 as the concentration needed to halve the response being measured. The clearance is the rate of elimination divided by the concentration. On to `C[C@H]1CC2(CCN(c3ccc(C(=O)N4CCN(C5CN(c6ccc7c(c6)C(=O)N(C6CCC(=O)NC6=O)C7=O)C5)CC4)cc3)CC2)CN1c1ccc(C#N)c(Cl)c1` (some centres undefined), for which, in [1], the concentration at 3 h amounted to 664 ng/mL. Besides, the concentration at 24 h in data set [2] was 77 ng/mL. Further, the result in data set [3] was inactive. The Activity result in [4] is “Dose-Dependent Effect”; in [5], 87%; in data set [13], less than 5%; in [14], more than 95%. The t1/2 in data set [6] is more than 1 h; in data set [7], more than 2 h. Besides, the IC50 in [8], in data set [9] and in [10] was more than 10 µM throughout. The clearance in [11] came out at 10.2 mL/min/kg. The result in [12] was Active.
